SMILES strings stand for the structures. Values after ≈ are worked out from the molar mass of the structure shown.

For orientation: MIC means the lowest concentration that inhibits growth of the organism. The low end stands for inhibition by little substance, the high end for a need for much substance. What is called inhibition is the share of the control response that was lost under treatment. Read a low inhibition as little suppression.

Common to all, as to type: functional
Test [1] is described as follows: Antibacterial activity against Clostridium difficile ATCC 43255 by broth microdilution method. The conditions noted are these: Clostridioides difficile. In outline:
(§1)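 Broth microdilution MICs were run per CLSI M07-A8 (2009). The strain panel included C. difficile ATCC 43255, E. faecalis ATCC 29212 and S. pyogenes ATCC BAA-595.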
(In general: In broth dilution the organism is exposed to a series of concentrations in liquid medium.)

Test [2] deals with Enterococcus faecium. In words: Antibacterial activity against Enterococcus faecium 7130724 by broth microdilution method.
For test [3], the system named is Enterococcus faecalis. In words: Antibacterial activity against Enterococcus faecalis ATCC 29212 by broth microdilution method. In outline:
as §1

Test [4] relates to Escherichia coli. Nature of the test: Inhibition of protein synthesis in Escherichia coli S30 extract at 2 uM after 75 mins by luciferase based luminescence assay relative to GE2270A.
Test [5] relates to Staphylococcus aureus. In words: Antibacterial activity against Staphylococcus aureus A4.018 by broth microdilution method.
For test [6], the system named is Streptococcus pyogenes. Nature of the test: Antibacterial activity against Streptococcus pyogenes ATCC BAA-595 by broth microdilution method. The method in brief: as §1

`CNC(=O)C[C@@H]1NC(=O)c2csc(n2)-c2ccc(-c3nc(N(CCCCC(=O)O)C(=O)OCc4ccc(C(=O)O)cn4)cs3)nc2-c2csc(n2)-c2csc(n2)[C@H]([C@@H](O)c2ccccc2)NC(=O)CNC(=O)c2nc(sc2COC)[C@H](C(C)C)NC(=O)c2nc1sc2C`: the MIC came to 0.125 µg/mL (≈ 0.0909 µM) in test [1]; 1 µg/mL (≈ 0.727 µM) in test [2]; 1 µg/mL (≈ 0.727 µM) in test [3]; 2 µg/mL (≈ 1.45 µM) in test [5]; 4 µg/mL (≈ 2.91 µM) in test [6]. The compound also gave an inhibition at 2 µM in test [4] of 67%.
On to `CNC(=O)C[C@@H]1NC(=O)c2csc(n2)-c2ccc(-c3nc(N(CCCCC(=O)O)C(=O)N4CCC(C(=O)O)CC4)cs3)nc2-c2csc(n2)-c2csc(n2)[C@H]([C@@H](O)c2ccccc2)NC(=O)CNC(=O)c2nc(sc2COC)[C@H](C(C)C)NC(=O)c2nc1sc2C`, for which the MIC in test [1] is greater than 4 µg/mL; in test [2] it was greater than 32 µg/mL; in test [3], greater than 32 µg/mL; in test [5], greater than 32 µg/mL; in test [6], greater than 32 µg/mL. Also, in test [4], the inhibition at 2 µM amounted to 30%.
Consider `CNC(=O)C[C@@H]1NC(=O)c2csc(n2)-c2ccc(-c3nc(N(CCCC(=O)O)C(=O)CCCCC(=O)O)cs3)nc2-c2csc(n2)-c2csc(n2)[C@H]([C@@H](O)c2ccccc2)NC(=O)CNC(=O)c2nc(sc2COC)[C@H](C(C)C)NC(=O)c2nc1sc2C`, for which the MIC is 2 µg/mL (≈ 1.53 µM) in test [1]; 32 µg/mL (≈ 24.4 µM) in test [2]; 32 µg/mL (≈ 24.4 µM) in test [3]; 16 µg/mL (≈ 12.2 µM) in test [5]; greater than 32 µg/mL in test [6]. In test [4], this compound displayed an inhibition at 2 µM of 30%.
On to `CNC(=O)C[C@@H]1NC(=O)c2csc(n2)-c2ccc(-c3nc(N(CCCCC(=O)O)C(=O)OCCC(CCCCC(=O)O)C(=O)O)cs3)nc2-c2csc(n2)-c2csc(n2)[C@H]([C@@H](O)c2ccccc2)NC(=O)CNC(=O)c2nc(sc2COC)[C@H](C(C)C)NC(=O)c2nc1sc2C` (stereo partly drawn), for which the MIC worked out at 0.5 µg/mL (≈ 0.35 µM) in test [1]; 16 µg/mL (≈ 11.2 µM) in test [2]; 8 µg/mL (≈ 5.61 µM) in test [3]; 16 µg/mL (≈ 11.2 µM) in test [5]; 32 µg/mL (≈ 22.4 µM) in test [6]. The same compound showed an inhibition at 2 µM in test [4] of 50%.
As for `CNC(=O)C[C@@H]1NC(=O)c2csc(n2)-c2ccc(-c3nc(N(CCCCC(=O)O)C(=O)NCCCC(=O)O)cs3)nc2-c2csc(n2)-c2csc(n2)[C@H]([C@@H](O)c2ccccc2)NC(=O)CNC(=O)c2nc(sc2COC)[C@H](C(C)C)NC(=O)c2nc1sc2C`, the MIC was 4 µg/mL (≈ 3.02 µM) in test [1]; greater than 32 µg/mL in test [2]; greater than 32 µg/mL in test [3]; 32 µg/mL (≈ 24.1 µM) in test [5]; greater than 32 µg/mL in test [6]. The inhibition at 2 µM in test [4] worked out at 30%.
Consider `CNC(=O)C[C@@H]1NC(=O)c2csc(n2)-c2ccc(-c3nc(N(CCCCC(=O)O)C(=O)OCC(CCCCC(=O)O)CC(=O)O)cs3)nc2-c2csc(n2)-c2csc(n2)[C@H]([C@@H](O)c2ccccc2)NC(=O)CNC(=O)c2nc(sc2COC)[C@H](C(C)C)NC(=O)c2nc1sc2C` (stereo partly drawn), for which the MIC stood at 1 µg/mL (≈ 0.701 µM) in test [1]; 8 µg/mL (≈ 5.61 µM) in test [2]; 8 µg/mL (≈ 5.61 µM) in test [3]; 8 µg/mL (≈ 5.61 µM) in test [5]; 32 µg/mL (≈ 22.4 µM) in test [6]. The compound further displayed an inhibition at 2 µM in test [4] of 50%.
As to `CNC(=O)C[C@@H]1NC(=O)c2csc(n2)-c2ccc(-c3nc(N(CCOCC(=O)O)C(=O)O[C@H]4CC[C@H](C(=O)O)CC4)cs3)nc2-c2csc(n2)-c2csc(n2)[C@H]([C@@H](O)c2ccccc2)NC(=O)CNC(=O)c2nc(sc2COC)[C@H](C(C)C)NC(=O)c2nc1sc2C`, the MIC in test [1] stood at 0.125 µg/mL (≈ 0.0913 µM); in test [2] it was 2 µg/mL (≈ 1.46 µM); in test [3] it was 2 µg/mL (≈ 1.46 µM); in test [5], 4 µg/mL (≈ 2.92 µM); in test [6] it was 4 µg/mL (≈ 2.92 µM). The inhibition at 2 µM in test [4] was determined as 67%.
For `CNC(=O)C[C@@H]1NC(=O)c2csc(n2)-c2ccc(-c3nc(N(CCCC(=O)O)C(=O)CCCC(=O)O)cs3)nc2-c2csc(n2)-c2csc(n2)[C@H]([C@@H](O)c2ccccc2)NC(=O)CNC(=O)c2nc(sc2COC)[C@H](C(C)C)NC(=O)c2nc1sc2C`, the minimum inhibitory concentration (MIC) was greater than 4 µg/mL in test [1]; greater than 32 µg/mL in test [2]; greater than 32 µg/mL in test [3]; greater than 32 µg/mL in test [5]; greater than 32 µg/mL in test [6]. The compound further had an inhibition at 2 µM in test [4] of 30%.
